Assay results from PMC2880883 (Biochemical pharmacology, 2010).
“Also recorded” adds a separate entry of the source. Read-outs that look alike come from different tables or passages of the source. Values belong to the compound of their own block, whether it stands above or below them.

Tests used:
[1] = test system: A3AR-transfected HL-1 cells; test: LDH assay, protection from H2O2-induced cell death, hA3AR-transfected cells; format: cell-based, mouse; conditions: for EC50: read-out: Protection of A3 AR-transfected cells against H2O2, EC50 (lactate dehydrogenase release); for Protection against H2O2-induced cytotoxicity in A3AR-transfected HL-1 cells: 750 μM H2O2; for IC50: HL-1, read-out: Protection from cell death induced by H2O2, transfected cells, IC50
[2] = test system: non-transfected HL-1 cells; test: LDH assay, protection from H2O2-induced cell death, untransfected cells; conditions: for Protection against H2O2-induced cytotoxicity in non-transfected HL-1 cells: 750 μM H2O2, LDH assay
[3] = molecular target: T1, hA1AR (Homo sapiens, UniProt P30542); test: cAMP assay, inhibition of forskolin-stimulated cAMP, CHO cells; format: cell-based
T1 sequence (P30542 1-326): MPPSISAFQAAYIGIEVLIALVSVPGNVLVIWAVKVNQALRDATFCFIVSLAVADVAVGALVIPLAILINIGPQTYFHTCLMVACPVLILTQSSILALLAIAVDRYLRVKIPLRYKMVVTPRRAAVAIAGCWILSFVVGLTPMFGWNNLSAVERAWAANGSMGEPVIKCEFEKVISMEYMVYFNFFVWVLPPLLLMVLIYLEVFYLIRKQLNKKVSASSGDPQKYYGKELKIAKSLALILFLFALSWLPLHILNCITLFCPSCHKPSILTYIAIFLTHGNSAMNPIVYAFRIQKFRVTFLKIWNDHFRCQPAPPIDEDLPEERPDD
Procedure, shortened: (§1)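 Stably transfected CHO cells (A1, A2A or A3AR) were seeded overnight at 37 °C, then given DMEM with 50 mM HEPES, 10 μM rolipram, 3 U/ml adenosine deaminase and rising test compound, for 30 min at 37 °C. For A1/A3, 10 μM forskolin was added for 15 min more; A2A plates were incubated 45 min. Cells were lysed in 0.1 M HCl; cAMP by immunoassay at 405 nm.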

[4] = molecular target: T2, hA2AAR (Homo sapiens, UniProt P29274); test: cAMP assay, stimulation of cAMP, CHO cells; format: cell-based
Procedure, shortened: as §1

[5] = molecular target: T3, hA3AR (Homo sapiens, UniProt P0DMS8); test: cAMP assay, inhibition of forskolin-stimulated cAMP, CHO cells; format: cell-based
T3 sequence (P0DMS8 1-318): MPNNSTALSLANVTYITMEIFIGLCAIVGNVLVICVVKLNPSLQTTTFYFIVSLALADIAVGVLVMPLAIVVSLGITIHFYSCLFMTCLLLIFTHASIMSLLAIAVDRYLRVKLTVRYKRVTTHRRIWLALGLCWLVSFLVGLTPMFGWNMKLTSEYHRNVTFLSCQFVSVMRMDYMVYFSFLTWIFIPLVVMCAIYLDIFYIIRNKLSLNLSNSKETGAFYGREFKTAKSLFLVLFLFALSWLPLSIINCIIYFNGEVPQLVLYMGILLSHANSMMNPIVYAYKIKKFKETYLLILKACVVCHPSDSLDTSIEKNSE
Procedure, shortened: as §1

[6] = molecular target: T1, hA1AR; conditions: read-out: Binding, Ki, A1; [3H]CCPA; previously reported; cited from earlier work
[7] = molecular target: T2, hA2AAR; conditions: read-out: Binding, Ki, A2A; [3H]CGS21680; previously reported; cited from earlier work
[8] = molecular target: T3, hA3AR; conditions: read-out: Binding, Ki, A3; [125I]AB-MECA; previously reported; cited from earlier work
[9] = molecular target: T1, hA1AR; test: Radioligand membrane binding, [3H]CCPA, stably transfected CHO cells; conditions: read-out: Binding, Ki app, A1, dendrimer concentration, mean ± SEM, n = 3
[10] = molecular target: T2, hA2AAR; test: Radioligand membrane binding, [3H]CGS21680, stably transfected HEK cells; conditions: read-out: Binding, Ki app, A2A, dendrimer concentration, mean ± SEM, n = 3
[11] = molecular target: T3, hA3AR; test: Radioligand membrane binding, [125I]AB-MECA, stably transfected CHO cells
[12] = test system: A3AR-transfected HL-1 cells; test: Luminescent caspase 3/7 assay of H2O2-induced apoptosis; format: cell-based, mouse; conditions: dendrimer 10 μM 1 h before 400 μM H2O2, 3 h
Procedure, shortened: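 HL-1 cells transfected with hA3AR were seeded at 30,000 cells/well and incubated overnight at 37 °C, then switched to DMEM with Ca/Mg. Dendrimer (10 μM) was added 1 h before H2O2 (400 μM) and kept throughout, with 3 h at 37 °C. An equal volume of Caspase-Glo 3/7 reagent was added for 90 min at room temperature before reading luminescence. Three independent experiments in triplicate, mean ± SD.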

T2 sequence (P29274 whole entry): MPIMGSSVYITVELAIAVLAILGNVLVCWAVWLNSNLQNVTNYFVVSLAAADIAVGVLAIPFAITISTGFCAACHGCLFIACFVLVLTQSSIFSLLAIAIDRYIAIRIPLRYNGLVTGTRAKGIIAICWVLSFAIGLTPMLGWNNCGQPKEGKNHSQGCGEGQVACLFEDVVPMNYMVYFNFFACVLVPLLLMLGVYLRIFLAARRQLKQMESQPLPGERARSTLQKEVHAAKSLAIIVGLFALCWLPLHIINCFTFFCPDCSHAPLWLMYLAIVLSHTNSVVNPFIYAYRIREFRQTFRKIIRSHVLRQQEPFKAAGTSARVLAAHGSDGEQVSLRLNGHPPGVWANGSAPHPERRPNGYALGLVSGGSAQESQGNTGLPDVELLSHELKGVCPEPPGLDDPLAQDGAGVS

Compound: CCNC(=O)[C@H]1O[C@@H](n2cnc3c(N)ncnc32)[C@H](O)[C@@H]1O [NECA, 5′-N-ethylcarboxamidoadenosine]
EC50 ([1]; 750 μM H2O2, 4 h): 3900 nM
Protection against H2O2-induced cytotoxicity in non-transfected HL-1 cells [2]: protected; also recorded: protective

Agonist efficacy in cAMP assay, A1AR (inhibition) [3]: potent full agonist
Agonist efficacy in cAMP assay, A2AAR (stimulation) [4]: potent full agonist
Agonist efficacy in cAMP assay, A3AR (inhibition) [5]: potent full agonist
Compound: N-(2-Aminoethyl)-ADAC [compound 4]
Ki [6]: 43 ± 5 nM
Ki [7]: 300 ± 20 nM
Ki [8]: 9.5 ± 2 nM

Compound: CNC(=O)[C@H]1O[C@@H](n2cnc3c(NCc4cccc(I)c4)nc(Cl)nc32)[C@H](O)[C@@H]1O [Cl-IB-MECA, 2-chloro-N^6-(3-iodobenzyl)-5′-N-methylcarboxamidoadenosine]
Protection against H2O2-induced cytotoxicity in A3AR-transfected HL-1 cells ([1]; LDH assay): revealed protection
IC50 ([1]; Mus musculus): 7900 ± 2300 nM
Protection against H2O2-induced cytotoxicity in non-transfected HL-1 cells [2]: neither IB-MECA nor Cl-IB-MECA gave protection

Ki [9]: 140 ± 65 nM
Ki [10]: 80 ± 17 nM
Ki ([11]; read-out: Binding, Ki app, A3, [125I]AB-MECA, dendrimer concentration, mean ± SEM, n = 3): 15 ± 4 nM
Selectivity for the A3AR in binding ([11]; versus A1 and A2AARs): only slightly selective
Compound: PAMAMG5.5-1(AF488-ED)-60(N-(2-aminoethyl)-ADAC) [compound 8]
Selectivity in assay of adenylate cyclase inhibition / AR activation ([5]; versus A1 and A2AARs): nonselective; also recorded: nonselectively
Protection against H2O2-induced cytotoxicity in A3AR-transfected HL-1 cells ([1]; LDH assay): highly potent
IC50 value less than those of monomeric A3AR agonists IB-MECA and Cl-IB-MECA ([1]; A3AR-transfected HL-1 cells, LDH assay): 100- to 200 fold
Effect on H2O2-induced apoptosis (caspase 3/7 luminescence) [12]: significantly decreased; also recorded: significant protection
Protection against H2O2-induced cytotoxicity in non-transfected HL-1 cells [2]: did not show cytoprotection

Compound: CNC(=O)[C@H]1O[C@@H](n2cnc3c(NCc4cccc(I)c4)ncnc32)[C@H](O)[C@@H]1O [IB-MECA, N^6-(3-iodobenzyl)-5′-N-methylcarboxamidoadenosine]
Protection against H2O2-induced cytotoxicity in A3AR-transfected HL-1 cells ([1]; LDH assay): revealed protection
EC50 ([1]; Mus musculus, HL-1, 4 h): 3800 nM
IC50 ([1]; Mus musculus): 3800 ± 1400 nM
Protection against H2O2-induced cytotoxicity in non-transfected HL-1 cells [2]: neither IB-MECA nor Cl-IB-MECA gave protection

Compound: OC[C@H]1O[C@@H](n2cnc3c(NC4CCCC4)nc(Cl)nc32)[C@H](O)[C@@H]1O [CCPA, 2-Chloro-N^6-cyclopentyladenosine]
Protection against H2O2-induced cytotoxicity in non-transfected HL-1 cells [2]: did not protect

Compound: CCOC(=O)C1=C(C)NC(c2ccccc2)=C(C(=O)OCc2ccccc2)C1C#Cc1ccccc1 (stereo not drawn) [MRS1191]
Effect of A3 antagonist on protection afforded by IB-MECA from H2O2-induced cell death ([1]; MRS1191 10 μM 1 h before IB-MECA 30 μM, 750 μM H2O2, 4 h, transfected HL-1 cells): prevented the protection

Compound: CCNC(=O)[C@H]1O[C@@H](n2cnc3c(N)nc(NCCc4ccc(CCC(=O)O)cc4)nc32)[C@H](O)[C@@H]1O [CGS21680, 2-[p-(2-carboxyethyl)phenylethyl-amino]-5′-N-ethylcarboxamidoadenosine]
Protection against H2O2-induced cytotoxicity in non-transfected HL-1 cells [2]: protected; also recorded: protective
IC50 ([2]; Mus musculus, HL-1, read-out: Protection from cell death induced by H2O2, untransfected cells, IC50): 7100 ± 2400 nM

Activity in assay of A3AR-mediated cAMP inhibition at 10 μM ([5]; 10 μM): inactive
Compound: PAMAMG5.5-1(AF488-ED) [compound 7]
Effect on H2O2-induced apoptosis (caspase 3/7 luminescence) [12]: did not significantly decrease; also recorded: not by 7
